Measurements taken from ChEMBL document CHEMBL1138050, “Furan-2-ylmethylene thiazolidinediones as novel, potent, and selective inhibitors of phosphoinositide 3-kinase gamma” (J Med Chem, 2006).

Columns and labels:
RAW264.7 = test: Inhibition of C5a-mediated PKB/Akt phosphorylation in mouse Raw264 macrophage; assay type: functional, cell-based
In short: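 Raw-264 murine macrophages starved 3 h in serum-free medium, pretreated 30 min with inhibitor or DMSO, then stimulated 5 min with 50 nM C5a. Phospho-Ser-473 Akt measured by ELISA. Concentration-response; IC50. Mean ± standard deviation of four independent experiments done in triplicate.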

[1] = target: Protein kinase C beta type (Homo sapiens) (UniProt P05771); test: Residual activity at human PKCbeta2 at 10 uM in presence of 10 uM ATP relative to control
Chain of Protein kinase C beta type (Homo sapiens) (P05771 2-671 limits assumed): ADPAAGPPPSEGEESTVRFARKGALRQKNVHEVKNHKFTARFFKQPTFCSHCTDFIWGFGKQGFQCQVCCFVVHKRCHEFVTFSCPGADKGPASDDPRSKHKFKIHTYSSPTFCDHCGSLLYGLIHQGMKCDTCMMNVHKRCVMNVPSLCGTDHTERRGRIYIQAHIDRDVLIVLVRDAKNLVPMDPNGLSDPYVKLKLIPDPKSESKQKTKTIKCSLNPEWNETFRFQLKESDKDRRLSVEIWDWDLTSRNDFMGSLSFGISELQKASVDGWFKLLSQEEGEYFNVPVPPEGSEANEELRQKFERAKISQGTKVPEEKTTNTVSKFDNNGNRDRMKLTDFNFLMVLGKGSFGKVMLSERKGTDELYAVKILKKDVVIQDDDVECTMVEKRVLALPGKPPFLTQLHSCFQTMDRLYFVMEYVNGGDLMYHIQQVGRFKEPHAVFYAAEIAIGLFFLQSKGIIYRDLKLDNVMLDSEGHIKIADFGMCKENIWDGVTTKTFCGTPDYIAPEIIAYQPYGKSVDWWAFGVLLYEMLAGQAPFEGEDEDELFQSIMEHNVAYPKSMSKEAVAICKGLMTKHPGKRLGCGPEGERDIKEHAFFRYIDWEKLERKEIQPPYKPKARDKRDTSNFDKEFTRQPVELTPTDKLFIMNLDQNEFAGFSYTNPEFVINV
In short: (§1)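 Single-concentration counter-screen across a panel of 80 Ser/Thr and Tyr protein kinases. Compound was tested at 10 µM with ATP at 10 µM. Activity remaining in each kinase is expressed relative to control.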

[2] = target: 3-phosphoinositide-dependent protein kinase 1 (Homo sapiens) (UniProt O15530); test: Residual activity at human PDK1 at 10 uM in presence of 10 uM ATP relative to control; in short: as §1
Chain of 3-phosphoinositide-dependent protein kinase 1 (Homo sapiens) (O15530 whole entry): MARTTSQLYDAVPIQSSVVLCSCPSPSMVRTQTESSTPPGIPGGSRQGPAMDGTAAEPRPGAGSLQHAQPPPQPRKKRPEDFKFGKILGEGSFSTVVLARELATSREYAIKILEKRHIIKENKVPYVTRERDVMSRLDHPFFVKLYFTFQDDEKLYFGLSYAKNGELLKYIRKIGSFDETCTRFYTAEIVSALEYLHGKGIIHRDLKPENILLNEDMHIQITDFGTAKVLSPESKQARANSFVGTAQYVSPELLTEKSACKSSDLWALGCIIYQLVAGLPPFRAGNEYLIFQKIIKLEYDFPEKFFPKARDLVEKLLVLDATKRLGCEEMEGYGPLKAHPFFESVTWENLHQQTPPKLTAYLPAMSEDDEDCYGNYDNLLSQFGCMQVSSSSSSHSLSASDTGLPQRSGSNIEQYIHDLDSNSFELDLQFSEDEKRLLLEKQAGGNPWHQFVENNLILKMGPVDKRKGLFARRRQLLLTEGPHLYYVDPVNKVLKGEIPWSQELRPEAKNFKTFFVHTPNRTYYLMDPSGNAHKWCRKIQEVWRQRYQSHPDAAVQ

[3] = target: Dual specificity mitogen-activated protein kinase kinase 6 (Homo sapiens) (UniProt P52564); test: Residual activity at human MKK6 at 10 uM in presence of 10 uM ATP relative to control; in short: as §1
Chain of Dual specificity mitogen-activated protein kinase kinase 6 (Homo sapiens) (P52564 whole entry, canonical isoform): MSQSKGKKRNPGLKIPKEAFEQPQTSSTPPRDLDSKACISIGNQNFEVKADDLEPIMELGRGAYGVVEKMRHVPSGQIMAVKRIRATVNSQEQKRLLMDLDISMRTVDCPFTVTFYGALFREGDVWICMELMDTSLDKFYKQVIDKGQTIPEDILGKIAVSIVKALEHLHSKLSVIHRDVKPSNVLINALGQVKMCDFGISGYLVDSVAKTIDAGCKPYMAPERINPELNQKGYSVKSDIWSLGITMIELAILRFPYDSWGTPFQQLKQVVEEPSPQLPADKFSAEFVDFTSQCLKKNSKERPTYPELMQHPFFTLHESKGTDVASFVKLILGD

[4] = target: T1, Phosphatidylinositol 4,5-bisphosphate 3-kinase catalytic subunit delta isoform (Homo sapiens, UniProt O00329); test: Inhibition of human PI3Kdelta
T1 sequence (O00329 whole entry): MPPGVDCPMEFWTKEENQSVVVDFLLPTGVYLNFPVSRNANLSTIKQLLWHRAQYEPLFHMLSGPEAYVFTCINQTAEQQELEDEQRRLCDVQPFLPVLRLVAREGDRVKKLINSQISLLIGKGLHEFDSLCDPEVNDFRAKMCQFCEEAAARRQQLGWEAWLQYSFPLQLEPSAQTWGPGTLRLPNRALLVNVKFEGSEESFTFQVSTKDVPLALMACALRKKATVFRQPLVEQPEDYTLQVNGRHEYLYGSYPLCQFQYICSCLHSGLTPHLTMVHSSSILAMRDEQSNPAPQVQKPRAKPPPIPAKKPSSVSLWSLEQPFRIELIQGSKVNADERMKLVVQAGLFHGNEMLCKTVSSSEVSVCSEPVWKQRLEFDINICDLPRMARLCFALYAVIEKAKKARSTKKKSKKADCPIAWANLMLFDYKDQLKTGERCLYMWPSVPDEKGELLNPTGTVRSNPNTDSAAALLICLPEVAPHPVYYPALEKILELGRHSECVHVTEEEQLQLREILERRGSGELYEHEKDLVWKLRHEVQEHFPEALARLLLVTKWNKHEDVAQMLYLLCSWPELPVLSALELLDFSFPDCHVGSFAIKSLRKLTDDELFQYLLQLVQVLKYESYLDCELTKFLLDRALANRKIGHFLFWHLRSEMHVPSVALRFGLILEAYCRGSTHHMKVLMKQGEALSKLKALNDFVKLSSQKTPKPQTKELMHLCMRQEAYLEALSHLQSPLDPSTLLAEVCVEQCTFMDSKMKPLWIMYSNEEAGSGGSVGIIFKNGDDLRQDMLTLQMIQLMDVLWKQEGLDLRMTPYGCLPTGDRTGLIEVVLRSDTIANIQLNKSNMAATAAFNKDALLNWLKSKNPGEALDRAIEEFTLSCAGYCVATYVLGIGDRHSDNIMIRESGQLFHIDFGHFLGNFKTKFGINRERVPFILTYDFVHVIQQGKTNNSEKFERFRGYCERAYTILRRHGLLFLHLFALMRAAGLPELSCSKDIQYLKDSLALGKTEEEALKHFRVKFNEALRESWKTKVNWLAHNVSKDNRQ

[5] = target: Glycogen synthase kinase-3 alpha (Homo sapiens) (UniProt P49840); test: Residual activity at human GSK3alpha at 10 uM in presence of 10 uM ATP relative to control
Chain of Glycogen synthase kinase-3 alpha (Homo sapiens) (P49840 2-483 limits assumed): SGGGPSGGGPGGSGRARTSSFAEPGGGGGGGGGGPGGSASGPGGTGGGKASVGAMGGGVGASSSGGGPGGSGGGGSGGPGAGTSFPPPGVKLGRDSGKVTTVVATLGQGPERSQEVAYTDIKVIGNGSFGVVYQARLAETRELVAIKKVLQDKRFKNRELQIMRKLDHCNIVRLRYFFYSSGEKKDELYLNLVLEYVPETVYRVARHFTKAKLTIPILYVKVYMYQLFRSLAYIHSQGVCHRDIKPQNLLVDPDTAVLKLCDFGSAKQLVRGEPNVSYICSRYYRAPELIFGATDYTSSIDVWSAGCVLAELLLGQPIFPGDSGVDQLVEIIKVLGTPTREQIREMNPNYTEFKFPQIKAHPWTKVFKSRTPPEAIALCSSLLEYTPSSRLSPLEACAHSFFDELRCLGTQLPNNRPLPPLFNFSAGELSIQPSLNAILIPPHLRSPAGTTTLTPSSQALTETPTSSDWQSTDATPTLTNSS
In short: (§2)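 Panel of Ser/Thr and Tyr protein kinases, each tested with 10 µM compound in the presence of 10 µM ATP; activity expressed relative to control.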

[6] = target: Cyclin-dependent kinase 2/cyclin A (Homo sapiens) (UniProt P24941+P20248+P78396); test: Residual activity at human CDK2/CyclinA at 10 uM in presence of 10 uM ATP relative to control; assay type: protein-complex assay; in short: as §2
Monocyte = test: Inhibition of MCP1-induced chemotaxis of mouse primary monocytes; assay type: functional, cell-based
In short: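 Cells were starved and pretreated with inhibitor or DMSO, then chemotaxis was induced with MCP-1 (10^-9 M). Primary mouse monocytes: 10^7 5-day bone-marrow-derived monocytes in medium with 0.5% BSA and compound, placed in the upper chamber of a 5 µm transwell. MCP-1 plus compound in the lower chamber. After 3 h at 37 °C, 5% CO2, cells in the lower chamber were counted. IC50.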

[7] = Metabolism in rat microsome after 1 hr; assay type: ADME; details: microsomes, read-out: Activity
[8] = target: Tyrosine-protein kinase ABL2 (Mus musculus) (UniProt Q4JIM5); test: Residual activity at mouse Arg at 10 uM in presence of 10 uM ATP relative to control; in short: as §1
Chain of Tyrosine-protein kinase ABL2 (Mus musculus) (Q4JIM5 whole entry): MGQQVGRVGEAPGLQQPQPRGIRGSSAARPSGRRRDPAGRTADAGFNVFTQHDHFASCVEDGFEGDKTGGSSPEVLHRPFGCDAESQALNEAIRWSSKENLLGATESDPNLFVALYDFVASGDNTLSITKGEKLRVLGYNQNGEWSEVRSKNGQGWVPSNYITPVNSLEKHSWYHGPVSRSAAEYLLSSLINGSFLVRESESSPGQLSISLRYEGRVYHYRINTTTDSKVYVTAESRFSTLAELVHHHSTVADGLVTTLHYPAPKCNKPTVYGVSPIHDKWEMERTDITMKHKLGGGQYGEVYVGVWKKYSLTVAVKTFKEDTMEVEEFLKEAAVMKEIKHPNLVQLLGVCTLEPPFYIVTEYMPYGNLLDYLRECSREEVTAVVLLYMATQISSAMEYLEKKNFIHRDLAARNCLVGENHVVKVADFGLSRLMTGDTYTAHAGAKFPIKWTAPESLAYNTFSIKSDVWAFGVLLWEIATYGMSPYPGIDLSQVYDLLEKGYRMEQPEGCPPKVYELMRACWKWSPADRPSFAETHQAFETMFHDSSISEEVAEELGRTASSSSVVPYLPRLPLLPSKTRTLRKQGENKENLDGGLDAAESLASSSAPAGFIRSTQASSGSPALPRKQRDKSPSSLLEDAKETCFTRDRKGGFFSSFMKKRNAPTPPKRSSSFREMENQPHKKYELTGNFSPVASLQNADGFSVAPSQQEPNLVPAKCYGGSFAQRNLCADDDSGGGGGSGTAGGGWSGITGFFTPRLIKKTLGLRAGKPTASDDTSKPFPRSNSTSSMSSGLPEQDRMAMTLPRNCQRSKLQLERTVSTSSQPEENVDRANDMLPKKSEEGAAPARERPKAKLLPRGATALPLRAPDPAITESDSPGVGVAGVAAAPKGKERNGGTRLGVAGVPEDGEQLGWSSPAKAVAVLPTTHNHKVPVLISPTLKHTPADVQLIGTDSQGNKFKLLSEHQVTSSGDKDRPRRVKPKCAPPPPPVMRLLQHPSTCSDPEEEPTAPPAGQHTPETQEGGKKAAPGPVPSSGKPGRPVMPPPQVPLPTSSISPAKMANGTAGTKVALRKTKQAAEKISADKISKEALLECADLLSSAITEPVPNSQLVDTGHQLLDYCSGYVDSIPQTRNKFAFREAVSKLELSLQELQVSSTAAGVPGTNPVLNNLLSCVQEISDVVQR

IC50 (RAW264.7): 0.23 µM | Activity [1]: 98% | Activity [2]: 104% | Activity [3]: 105% | IC50 [4]: 20 µM | Activity [5]: 66% | Activity [6]: 84% | IC50 (Monocyte): 52 µM | metabolised at 1 h [7]: 16% | Activity [8]: 85%
Compound: O=C1NC(=O)/C(=C/c2ccc(-c3ccc(F)cc3O)o2)S1
